Rows were chosen to be rich in hits. Some 3.6% of all compounds tested hit in one or more screens of this group.
ATG4B inh: blocks human ATG4B protease cleavage of LC3 substrate; inhibition, % at 8.33 µM; Q9Y4P1; 0.51% of 340,000 active; AID 504462; ATG4B cleavage of LC3-PLA2, NBD-HPC fluorescence, 1 h; in the data active = inhibition above about 40%
Target sequence (Q9Y4P1 whole entry, looked up): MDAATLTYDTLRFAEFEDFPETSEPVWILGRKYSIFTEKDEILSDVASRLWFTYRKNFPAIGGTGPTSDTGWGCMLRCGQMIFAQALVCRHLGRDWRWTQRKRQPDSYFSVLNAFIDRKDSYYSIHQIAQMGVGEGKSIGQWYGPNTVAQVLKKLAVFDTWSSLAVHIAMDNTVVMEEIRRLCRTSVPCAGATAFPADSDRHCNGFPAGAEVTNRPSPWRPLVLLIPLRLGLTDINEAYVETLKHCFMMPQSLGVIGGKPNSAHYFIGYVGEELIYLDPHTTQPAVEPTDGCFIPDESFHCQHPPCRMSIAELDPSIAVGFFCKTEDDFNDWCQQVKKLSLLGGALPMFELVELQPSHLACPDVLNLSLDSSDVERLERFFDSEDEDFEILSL
UCH37 inh: inhibitors of human deubiquitinating enzyme UCH37; purified proteasome/UCH37, Ub-AMC cleavage fluorescence; inhibition, % (test concentration not listed); 0.33% of 330,000 active;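 active = mean inhibition over replicate wells above about 20%, limit read from the data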;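 also: 0% = compound-free wells with enzyme and 100% = wells lacking proteasome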
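Schedule: 30 min plus 25 min, room temperature / Material: human UCH37 within purified proteasomes / Technique: AMC fluorescence intensity at 355/460 nm / Buffer or medium: pH 7.4 Tris-HCl (50 mM) with ovalbumin, ATP-MgCl2, DTT / Controls: wells without proteasome as full block, compound-free enzyme plus substrate as uninhibited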
NR3A LBD binder: modulators (binders) of human NR3A ligand-binding domain. Tm shift relative to glycine control, % at 25 µM. AID 1259313. 2.5% of 340,000 active. NR3A LBD differential scanning fluorimetry, Tm shift; 0% = protein alone, 100% = glycine-bound protein;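 active = melting temperature shift of at least 10% of the positive control shift, at one fixed dose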
NadD block: blocks S. aureus nicotinate mononucleotide adenylyltransferase; inhibition, % at 20 µM; purified NadD enzyme, colorimetric absorbance read-out; 0.78% of 360,000 active; in the data active = inhibition above about 26%
SENP1 FRET inh: inhibitors of human SENP1 SUMO protease catalytic domain; Q9P0U3; recombinant SENP1 catalytic domain, CyPet-SUMO1-YPet FRET cleavage; inhibition, % at 10 µM; 0.21% of 360,000 active;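 active = inhibition at least 30% at 10 µM, raw YFP signal under a set limit, fluorescence ratio 0.5 to 1.5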;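 also: 0% = enzyme with DMSO and 100% = no enzyme wells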
Target sequence (Q9P0U3 419-644 limits assumed): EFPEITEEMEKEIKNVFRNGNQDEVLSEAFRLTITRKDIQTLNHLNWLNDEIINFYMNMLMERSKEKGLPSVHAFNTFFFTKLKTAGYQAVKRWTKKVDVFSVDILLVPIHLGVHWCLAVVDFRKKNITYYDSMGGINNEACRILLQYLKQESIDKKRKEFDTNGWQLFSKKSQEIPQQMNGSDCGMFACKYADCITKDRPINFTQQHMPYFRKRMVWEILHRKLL
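Material: hSENP1 catalytic domain, recombinant; medium: Tris pH 8 with BME, BSA, NP40 and catalase; compound: single concentration of 10 µM compound, 0.5% DMSO final; technique: FRET read of cyan and yellow fluorescence; timing: 50 min enzyme reaction, room temperature, light-protected; reagent: SFCypet-SUMO1-SFYpet substrate at 25 nM; control set: no-enzyme low, enzyme-DMSO high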
NadD conf: NadD (S. aureus) inhibition, single concentration confirmation. shares compounds with NadD block. purified S. aureus NadD, colorimetric enzyme assay. inhibition, % at 20 µM. 13% of 2,000 active. AID 624309; in the data active = inhibition mostly above about 42%, no sharp cut-off; inactive = mostly below about 42%
Starred values were filed as active, the others as inactive; i = inactive; . = no result shown; ! = not confirmed by another sample.

SMILES | ATG4B inh | UCH37 inh | NR3A LBD binder | NadD block | SENP1 FRET inh | NadD conf
CC(=O)Nc1ccc2nc(NC(=O)COc3ccccc3)sc2c1 | -1.0 | 3.8 | 0.7 | -9.3 | 1.1 | .
Cc1nn(Cc2c(Cl)cccc2Cl)c(C)c1NC(=O)c1cn(-c2ccccc2)nc1-c1ccccc1 | 1.7 | 3.1 | 0.3 | 33.8* | 0.8 | 6.0
C[C@@H]1CCCCO[C@H](CN(C)C(=O)Nc2ccc(C(F)(F)F)cc2)[C@@H](C)CN([C@H](C)CO)C(=O)c2cc(NC(=O)c3ccncc3)ccc2O1 | . | . | . | 35.0* | -1.2 | 34.6
Cc1cc(S(=O)(=O)Nc2cccc(C(=O)O)c2)c(C)c(S(=O)(=O)c2ccc(Cl)cc2)c1 | -2.4 | 4.9 | 0.8 | -2.0 | 0.2 | .
COc1ccc(NS(=O)(=O)c2cccc(C(=O)NN=Cc3cn(-c4ccccc4)nc3-c3ccc(OC)cc3)c2)cc1 | . | -13.4 | . | . | . | .
CCOc1ccc(CCN2C(=S)N([C@@H](Cc3ccc(O)cc3)CN3CCC[C@@H]3CN3C(=S)NC[C@@H]3CC(C)C)C[C@@H]2Cc2ccc(O)cc2)cc1 | . | . | . | 48.2* | 0.9 | 39.2
O=C1C2C3C=CC(C3)C2C(=O)N1N=Cc1cn(Cc2ccc(F)cc2)c2ccccc12 (configuration not stated) | . | 1.7 | . | . | . | .
COc1cc(NC(=O)COC(=O)CON=C(C)c2ccc3c(c2)OCO3)cc(OC)c1 | . | 0.4 | . | . | . | .
O=C1CSC(=NN=Cc2ccco2)N1c1ccccc1 | . | 5.9 | . | . | . | .
COc1ccc2cc(C=NNC(=O)c3ccc(CN(c4cccc(Cl)c4Cl)S(C)(=O)=O)cc3)c(Cl)nc2c1 | . | -213.3 | . | . | . | .
COc1cc(C=NNc2nc(C)nc3c2cnn3-c2ccccc2)ccc1O | . | -58.8 | . | . | . | .
Cc1cccn2c(=O)c3cc(C#N)c(=NC(=O)c4ccccc4)n(Cc4ccco4)c3nc12 | 3.7 | -193.9 | -6.3 | 32.0*! | -31.0 | 11.8
COc1ccc(NC(=O)CC(C)=NNC(=O)c2cccs2)c([N+](=O)[O-])c1 | . | 2.9 | . | . | . | .
COc1cc(C=Nn2cnc3c(sc4nc(C)cc(C)c43)c2=O)ccc1O | . | 2.2 | . | . | . | .
COc1ccc2cc(C(=O)/C=C/c3cc(OC)c(O)c(OC)c3)ccc2c1 | -13.6 | -20.7 | 8.9 | 17.3 | -23.9 | .
O=C(Nc1nc2cc(Cl)ccc2s1)C1CCCN(S(=O)(=O)c2cccc3cccnc23)C1 (configuration not stated) | -17.7 | 1.7 | 0.1 | 36.3* | -32.0 | 10.6
Cc1c(Cl)cccc1-c1ccc(C=Nn2cnnc2)o1 | . | -3.1 | . | . | . | .
O=C1Nc2cc(C(=O)NCCN3CCCCCC3)ccc2S/C1=C/c1ccccc1F | . | . | . | 45.7* | -23.5 | -11.2
Nc1nonc1-n1nnc(C(=O)N/N=C/C=C/c2ccccc2)c1CSC1=NCCS1 | -1.8 | . | 16.3* | 32.1* | 3.1 | 25.7
Cc1nn(-c2ccccc2)c(N2CCCC2)c1/C=N/NC(=O)c1cccc(S(=O)(=O)Nc2ccc(Cl)cc2)c1 | 16.9 | . | 13.4* | 53.5* | 1.8 | 55.2*
O=C(C1=C[C@@H]2[C@H]3C(=O)N(c4ccc(Cl)cc4)C(=O)[C@H]3[C@@H](C(=O)c3ccc(Cl)cc3)N2C=C1)c1ccccc1 | 18.9 | 1.5 | 7.0 | 43.4* | -30.6 | 0.0
Cc1ccc(C)c(NC(=O)COC(=O)c2ccc(S(=O)(=O)N3CCCCC3)cc2)c1 | 3.7 | 2.9 | 0.5 | 31.0* | 0.8 | -0.5
CCCC[C@@H]1Cc2[nH][nH]c(=O)c2[C@H](c2ccc(C(C)C)cc2)O1 | . | . | . | 38.1* | 0.3 | 5.7
Nc1ccc2nc(-c3cccc(-c4nc5ccc(N)cc5[nH]4)c3)[nH]c2c1 | -2.4 | -8.0 | . | 39.1* | -32.4 | 23.8
Cc1nc2ccc(-c3nc4ccc(N)cc4[nH]3)cc2[nH]1 | -10.4 | i | -0.2 | 45.4* | -16.9 | 20.2
SMILES | ATG4B inh | UCH37 inh | NR3A LBD binder | NadD block | SENP1 FRET inh | NadD conf
O=C1CCCCCC1=NNc1ccc(OCc2ccccc2)cc1 | . | 3.0 | . | . | . | .
COc1ccc(S(=O)(=O)NN=Cc2ccc(OC)c(COc3ccc(C)cc3[N+](=O)[O-])c2)cc1 | . | 1.3 | . | . | . | .
CC(=NNC(=O)CNc1ccc(C)cc1)c1ccc(Br)s1 | . | 7.6 | . | . | . | .
O=C(Nc1ccccc1Cl)C1CCCN(S(=O)(=O)c2cccc3cccnc23)C1 (configuration not stated) | -8.2 | 6.2 | -0.4 | 0.0 | 5.0 | .
CCNC(=S)NN=Cc1cn(Cc2ccccc2F)c2ccccc12 | . | 8.9 | . | . | . | .
CCOc1ccc(Br)cc1C(C)=NNC1=NCCN1 | . | 3.2 | . | . | . | .
Cn1ccnc1C(=NNC(=O)c1ccccc1)c1cccc([N+](=O)[O-])c1 | . | 3.8 | . | . | . | .
CCOC(=O)C1=C(C)N=c2s/c(=C/c3cccc([N+](=O)[O-])c3O)c(=O)n2C1c1ccc(OC)cc1OC (configuration not stated) | 11.5 | . | 4.8 | 35.6* | 3.0 | 8.6
C(/C=C/c1ccccc1)=NNc1nc(N2CCOCC2)nc(N2CCOCC2)n1 | . | 2.2 | . | . | . | .
Oc1c(I)cc(I)c2cccnc12 | -0.3 | 3.0 | -1.1 | 45.6* | 5.1 | 6.2
O=C(CSc1nc2ccccc2s1)NNC(=S)Nc1ccccc1 | 2.7 | 3.4 | -9.1 | 2.7 | 2.3 | .
CCC(=NCCc1c(C)[nH]c2ccc(OC(F)(F)F)cc12)C1=C(O)CC(c2ccccc2)CC1=O (configuration not stated) | 11.2 | 5.8 | 3.4 | 0.7 | -0.8 | .
Nc1nc(O)c(N=Nc2ccc(S(N)(=O)=O)cc2)c(=O)[nH]1 | 2.4 | 6.5 | 1.4 | . | . | .
O=C1CC(c2ccco2)Cc2nc(Nc3nc(-c4ccccc4)c4ccccc4n3)ncc21 (configuration not stated) | 0.9 | . | -0.1 | 57.2* | 8.2 | 31.9
O=C(O)CN1C(=O)/C(=C2\SC(=S)N(C(Cc3ccccc3)C(=O)O)C2=O)c2ccccc21 (configuration not stated) | -3.1 | 6.8 | 1.3 | 3.7 | 1.7 | .
COc1ccc(NC(=O)c2c[nH]n3c(=O)cc(C4CCN(C(=O)OC(C)(C)C)CC4)nc23)cc1Cl | -4.3 | 6.1 | 2.6 | 29.0* | 4.3 | 20.4
Nc1nonc1-n1nnc(C(=O)N/N=C/c2c(Cl)cccc2Cl)c1CSC1=NCCS1 | -11.3 | . | -2.4 | 34.1* | 2.4 | 39.0
NC(=NCCc1c[nH]c2ccccc12)NS(=O)(=O)c1ccc(F)cc1 | -0.6 | -2.0 | -1.6 | -4.4 | 0.1 | .
Cc1nnc(NC(=O)c2ccc(-c3ccc([N+](=O)[O-])cc3)o2)s1 | -3.0 | 6.6 | -22.5 | 1.0 | -0.5 | .
CN(C)S(=O)(=O)N1CCC(Oc2cccc(C(=O)NC3CCCCC3)c2)CC1 | 2.2 | 4.2 | -0.2 | -0.4 | -0.2 | .
CSc1nc(C=C2C=Nc3ccccc32)c(O)n1C | . | 7.8 | . | . | . | .
COc1cc(C#Cc2c(-c3cncn3C)n(C)c3ccc(-c4ccc(OC)nc4)cc23)cc(OC)c1 | -6.2 | -64.4 | -7.8 | 35.7* | 0.1 | 14.3
NC(=NO)c1ccc(NC(=O)c2cccs2)cc1 | . | 3.1 | . | . | . | .

Screening results deposited in PubChem by several laboratories.
